Experimental data reported in ChEMBL document CHEMBL5321292, “Targeting Cytotoxic Agents through EGFR-Mediated Covalent Binding and Release” (J Med Chem, 2023).
One block for each molecule: values may come before it. Activity calls are given as the source filed them. No cut-off for these calls is given here.

How the values were obtained:
[1] = Stability of compound assessed as formation of 5-fluorouracil by measuring half life
[2] = target: T1, Epidermal growth factor receptor (Homo sapiens, UniProt P00533); assay: Inhibition of EGFR phosphorylation in human A-431 cells at 1 uM incubated for 4 hr by Western blot analysis; assay type: cell-based
How it was run: (§1)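 A431 cells treated for 4 h and lysed in Phosphosafe buffer with protease inhibitors. Western blot probed with anti-EGFR and anti-pEGFR primary antibodies (1:1000 in 5% BSA) plus a loading control, then HRP-conjugated secondary antibodies. Bands detected by ECL.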

A-431 [3] = assay: Antiproliferative activity against human A-431 cells assessed as cell growth inhibition measured after 72 hrs in presence of 5-fluorouracil by SRB assay; assay type: functional, cell-based; settings: A-431, 72 h
How it was run: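 A431 cells (ECACC) seeded day 0 at exponential-growth density in DMEM + 10% FBS. Compound diluted in medium and added day 1, final DMSO 0.1%. Incubated 72 h at 37 °C, 5% CO2. Fixed with 50% TCA at 4 °C for 1 h, stained with 0.4% SRB for 30 min, washed with 1% AcOH, solubilised in 10 mM Tris pH 10.5. Absorbance read at 570 nm.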

[4] = target: Epidermal growth factor receptor (Mus musculus, UniProt Q01279); assay: Inhibition of C-terminal his6-tagged mouse EGFR by TR-FRET assay
[5] = target: T1, Epidermal growth factor receptor; assay: Inhibition of EGFR in human A-431 cells incubated for 2.5 hrs by HTRF analysis; assay type: cell-based
How it was run: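 A431 cells plated at 20 000/well and allowed to adhere for 24 h. Treated 2.5 h in duplicate (0.1% DMSO), then stimulated with 100 ng/mL EGF for 30 min. Lysed 30 min at room temperature. HTRF measured pEGFR (Tyr1068) and total EGFR at 665/620 nm. Values taken as pEGFR/total EGFR ratio, expressed as % of 0 μM control.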

[6] = target: T1, Epidermal growth factor receptor; assay: Inhibition of EGFR phosphorylation in human A-431 cells at 10 uM incubated for 4 hr by Western blot analysis; assay type: cell-based
How it was run: as §1

A-431 [7] = assay: Antiproliferative activity against human A-431 cells assessed as cell growth inhibition measured after 72 hrs by SRB assay; assay type: functional, cell-based; settings: A-431, read-out: pGI50 (converted)
[8] = target: T1, Epidermal growth factor receptor; assay: Inhibition of EGFR phosphorylation in human A-431 cells incubated for 4 hr

T1 sequence (P00533 whole entry): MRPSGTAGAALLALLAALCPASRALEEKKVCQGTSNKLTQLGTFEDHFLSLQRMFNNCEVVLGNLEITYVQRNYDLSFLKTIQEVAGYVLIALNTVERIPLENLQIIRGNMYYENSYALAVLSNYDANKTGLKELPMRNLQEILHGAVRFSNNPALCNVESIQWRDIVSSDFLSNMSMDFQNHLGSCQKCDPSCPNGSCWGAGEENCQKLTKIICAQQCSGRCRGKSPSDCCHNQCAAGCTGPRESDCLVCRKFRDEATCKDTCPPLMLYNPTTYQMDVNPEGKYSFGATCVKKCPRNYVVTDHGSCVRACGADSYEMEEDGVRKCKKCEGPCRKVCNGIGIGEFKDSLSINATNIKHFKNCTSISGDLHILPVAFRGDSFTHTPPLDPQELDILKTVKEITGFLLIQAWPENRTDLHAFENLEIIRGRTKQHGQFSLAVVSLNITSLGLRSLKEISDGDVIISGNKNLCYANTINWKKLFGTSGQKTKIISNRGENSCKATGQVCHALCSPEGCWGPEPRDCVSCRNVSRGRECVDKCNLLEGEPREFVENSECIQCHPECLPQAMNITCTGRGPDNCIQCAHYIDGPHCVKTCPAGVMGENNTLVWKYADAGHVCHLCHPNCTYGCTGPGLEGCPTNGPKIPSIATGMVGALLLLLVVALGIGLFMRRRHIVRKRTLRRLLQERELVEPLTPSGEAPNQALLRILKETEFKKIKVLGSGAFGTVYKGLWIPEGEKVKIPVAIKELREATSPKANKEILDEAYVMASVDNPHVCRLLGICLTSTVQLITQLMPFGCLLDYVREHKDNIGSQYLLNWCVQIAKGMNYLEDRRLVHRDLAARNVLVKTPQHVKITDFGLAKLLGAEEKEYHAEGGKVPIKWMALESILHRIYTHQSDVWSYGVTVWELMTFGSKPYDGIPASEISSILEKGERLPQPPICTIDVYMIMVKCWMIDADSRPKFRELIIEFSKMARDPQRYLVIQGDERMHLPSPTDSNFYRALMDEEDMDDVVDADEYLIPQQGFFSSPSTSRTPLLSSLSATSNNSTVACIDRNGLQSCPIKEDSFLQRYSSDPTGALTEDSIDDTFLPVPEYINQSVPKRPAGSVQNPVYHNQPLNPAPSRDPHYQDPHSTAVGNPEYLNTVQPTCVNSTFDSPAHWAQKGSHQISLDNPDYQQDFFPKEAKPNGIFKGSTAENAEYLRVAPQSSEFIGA
Sequence of Epidermal growth factor receptor (Mus musculus, UniProt Q01279) (Q01279 whole entry): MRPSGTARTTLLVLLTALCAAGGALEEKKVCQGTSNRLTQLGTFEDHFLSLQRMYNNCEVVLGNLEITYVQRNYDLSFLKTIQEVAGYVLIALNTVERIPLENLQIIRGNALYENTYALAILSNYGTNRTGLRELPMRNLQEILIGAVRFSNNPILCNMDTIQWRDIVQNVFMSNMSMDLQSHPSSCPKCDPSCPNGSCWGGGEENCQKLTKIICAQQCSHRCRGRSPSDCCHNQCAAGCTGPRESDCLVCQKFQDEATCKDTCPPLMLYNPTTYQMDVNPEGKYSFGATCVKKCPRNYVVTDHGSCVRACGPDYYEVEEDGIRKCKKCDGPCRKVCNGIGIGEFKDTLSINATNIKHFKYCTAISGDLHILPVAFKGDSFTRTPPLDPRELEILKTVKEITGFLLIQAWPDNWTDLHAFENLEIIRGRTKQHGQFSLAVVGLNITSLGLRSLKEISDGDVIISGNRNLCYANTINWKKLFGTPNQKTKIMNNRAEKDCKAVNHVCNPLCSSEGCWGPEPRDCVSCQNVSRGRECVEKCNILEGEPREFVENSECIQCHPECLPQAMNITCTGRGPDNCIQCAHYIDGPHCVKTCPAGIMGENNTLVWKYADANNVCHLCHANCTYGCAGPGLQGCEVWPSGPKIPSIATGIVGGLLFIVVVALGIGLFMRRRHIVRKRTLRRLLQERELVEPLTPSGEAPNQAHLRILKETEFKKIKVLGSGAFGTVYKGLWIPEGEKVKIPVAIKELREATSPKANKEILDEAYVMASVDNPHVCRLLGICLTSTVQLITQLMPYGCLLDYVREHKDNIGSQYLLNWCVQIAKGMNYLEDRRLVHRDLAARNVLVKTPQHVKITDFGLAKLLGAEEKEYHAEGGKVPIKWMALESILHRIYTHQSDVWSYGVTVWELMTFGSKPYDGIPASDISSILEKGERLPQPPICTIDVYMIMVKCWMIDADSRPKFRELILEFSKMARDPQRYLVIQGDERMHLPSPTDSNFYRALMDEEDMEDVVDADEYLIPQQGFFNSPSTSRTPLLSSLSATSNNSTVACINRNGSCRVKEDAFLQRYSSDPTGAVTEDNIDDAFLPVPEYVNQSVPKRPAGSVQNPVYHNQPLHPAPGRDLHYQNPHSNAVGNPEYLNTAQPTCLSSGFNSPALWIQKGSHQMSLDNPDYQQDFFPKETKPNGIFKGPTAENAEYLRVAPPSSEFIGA

Compound: O=C(/C=C/n1cc(F)c(=O)[nH]c1=O)Cc1ccccc1
- t1/2 [1]: ~ 36 hr

Compound: COc1cc2ncnc(Nc3ccc(F)c(Cl)c3)c2cc1OC(=O)/C=C/n1cc(F)c(=O)[nH]c1=O
- IC50 [4]: 158 nM
- IC50 [5]: 15.8 nM
- inhibition [6]: Active
- inhibition [2]: inactive
- GI50 (A-431 [7]): 5010 nM
- IC50 [8]: 15.8 nM

Compound: COc1ccc(OC(=O)/C=C/n2cc(F)c(=O)[nH]c2=O)cc1
- t1/2 [1]: 36 h

Compound: COCCOCCOc1ccc(NC(=O)/C=C/n2cc(F)c(=O)[nH]c2=O)cc1
- t1/2 [1]: 10 h

Next, values leading:

- t1/2 [1]: 2.5 h
Compound: N#Cc1ccc(OC(=O)/C=C/n2cc(F)c(=O)[nH]c2=O)cc1

- t1/2 [1]: 0.1 h
Compound: O=C(/C=C/n1cc(F)c(=O)[nH]c1=O)Oc1ccc([N+](=O)[O-])cc1

- inhibition [2]: Active
- IC50 (A-431 [3]): 631 nM
Compound: COc1cc2ncnc(Nc3ccc(F)c(Cl)c3)c2cc1OC(=O)/C=C/CN1CCCCC1

- IC50 [4]: 50.1 nM
- IC50 [5]: 2510 nM
- IC50 [8]: 2510 nM
Compound: COc1cc2ncnc(Nc3ccc(F)c(Cl)c3)c2cc1NC(=O)/C=C/n1cc(F)c(=O)[nH]c1=O

- t1/2 [1]: 2.9 h
Compound: O=C(/C=C/n1cc(F)c(=O)[nH]c1=O)Oc1ccc(Cl)cc1

- t1/2 [1]: 3 h
Compound: O=C(/C=C/n1cc(F)c(=O)[nH]c1=O)Oc1ccc(F)cc1
